Data taken from ChEMBL document CHEMBL2057171, “Arylstibonic acids are potent and isoform-selective inhibitors of Cdc25a and Cdc25b phosphatases” (Bioorg Med Chem, 2012).
Active and inactive are the calls of the source. The rule behind the calls is not given here.

How the values were obtained:
Rattus norvegicus = species: Rattus norvegicus; assay: Inhibition of rat GST-tagged synaptojanin SAC1 domain expressed in Escherichia coli XL-1 blue using I(1,4,5))P3 as substrate at 5 uM by malachite green assay
Outline: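 GST-synaptojanin was expressed in E. coli XL-1 blue (1 mM IPTG, 18°C, 24 h) and purified on glutathione sepharose. Substrate: 50 µM PI(4)P in octylglucoside mixed micelles for synaptojanin; 50 µM I(1,4,5)P3 for SAC1. Assay ran at 37°C in 100 mM Tris pH 7.4, 4 mM MgCl2 with 5 µM compound. Malachite green stopped the reaction, colour developed 10 min, and absorbance was read at 625 nm. Heat-denatured enzyme served as blank. Triplicates.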

[1] = biological target: Receptor-type tyrosine-protein phosphatase beta (Homo sapiens) (UniProt P23467); assay: Inhibition of PTP-beta receptor using p-NPP as substrate at 5 uM by colorimetric analysis
Outline: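 Purchased PTP-β assayed with 1 mM p-NPP (near KM) in 25 mM Hepes pH 7.4, 50 mM NaCl, 5 mM DTT; arylstibonate fixed at 5 µM. The reaction was started by adding p-NPP in water, and p-nitrophenol release was read at 405 nm. Reported as % inhibition from triplicates, with standard error.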

[2] = biological target: M-phase inducer phosphatase 1 (Homo sapiens) (UniProt P30304); assay: Reversible inhibition of N-terminal His-tagged Cdc25a catalytic domain expressed in Escherichia coli BL21(DE3) using 3-O-Methylfluorescein phosphate as substrate at 4 times IC50 by 10-fold dilution method
Outline: (§1)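 Reversibility test by dilution. Cdc25a or Cdc25b is preincubated with arylstibonate, then diluted 10-fold in reaction buffer (100 mM Tris pH 7.4, 2 mM DTT). Activity is then measured in the OMFP fluorescence assay (ex 485/em 525 nm, 20 °C) and expressed as % of the uninhibited reaction.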

[3] = biological target: M-phase inducer phosphatase 2 (Homo sapiens) (UniProt P30305); assay: Reversible inhibition of N-terminal His-tagged Cdc25b catalytic domain expressed in Escherichia coli BL21(DE3) using 3-O-Methylfluorescein phosphate as substrate at 4 times IC50 by 10-fold dilution method; outline: as §1
[4] = biological target: M-phase inducer phosphatase 1 (Homo sapiens) (UniProt P30304); assay: Mixed-type inhibition of N-terminal His-tagged Cdc25a catalytic domain expressed in Escherichia coli BL21(DE3) using 3-O-Methylfluorescein phosphate as substrate by Michaelis-Menten plot analysis
Outline: (§2)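 Steady-state kinetics of the Cdc25a and Cdc25b catalytic domains with varying OMFP and several arylstibonate concentrations. Run at 20 °C in 100 mM Tris pH 7.4 with 2 mM DTT, after a 10 min RT enzyme–inhibitor preincubation. Fluorescence read at ex 485/em 525 nm. Michaelis–Menten plots give apparent Km and Vmax; secondary plots give Ki.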

[5] = biological target: M-phase inducer phosphatase 2 (Homo sapiens) (UniProt P30305); assay: Mixed-type inhibition of N-terminal His-tagged Cdc25b catalytic domain expressed in Escherichia coli BL21(DE3) using 3-O-Methylfluorescein phosphate as substrate by Michaelis-Menten plot analysis; outline: as §2

Chain of M-phase inducer phosphatase 1 (Homo sapiens) (P30304 whole entry, the tested form may be a part): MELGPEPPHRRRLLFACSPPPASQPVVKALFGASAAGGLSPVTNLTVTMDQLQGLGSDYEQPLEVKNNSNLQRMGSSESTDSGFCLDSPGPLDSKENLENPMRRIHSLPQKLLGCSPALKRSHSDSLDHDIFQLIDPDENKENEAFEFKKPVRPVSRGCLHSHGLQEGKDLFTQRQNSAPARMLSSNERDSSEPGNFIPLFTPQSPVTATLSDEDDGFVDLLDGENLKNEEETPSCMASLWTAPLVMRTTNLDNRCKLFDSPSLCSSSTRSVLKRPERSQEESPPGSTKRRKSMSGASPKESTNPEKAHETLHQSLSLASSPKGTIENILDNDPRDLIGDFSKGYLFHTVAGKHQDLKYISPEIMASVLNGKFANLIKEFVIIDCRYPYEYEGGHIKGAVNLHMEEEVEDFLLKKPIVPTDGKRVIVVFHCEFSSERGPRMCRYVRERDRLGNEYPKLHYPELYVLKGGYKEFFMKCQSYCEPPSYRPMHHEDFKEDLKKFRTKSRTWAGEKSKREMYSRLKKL
Chain of M-phase inducer phosphatase 2 (Homo sapiens) (P30305 whole entry, the tested form may be a part): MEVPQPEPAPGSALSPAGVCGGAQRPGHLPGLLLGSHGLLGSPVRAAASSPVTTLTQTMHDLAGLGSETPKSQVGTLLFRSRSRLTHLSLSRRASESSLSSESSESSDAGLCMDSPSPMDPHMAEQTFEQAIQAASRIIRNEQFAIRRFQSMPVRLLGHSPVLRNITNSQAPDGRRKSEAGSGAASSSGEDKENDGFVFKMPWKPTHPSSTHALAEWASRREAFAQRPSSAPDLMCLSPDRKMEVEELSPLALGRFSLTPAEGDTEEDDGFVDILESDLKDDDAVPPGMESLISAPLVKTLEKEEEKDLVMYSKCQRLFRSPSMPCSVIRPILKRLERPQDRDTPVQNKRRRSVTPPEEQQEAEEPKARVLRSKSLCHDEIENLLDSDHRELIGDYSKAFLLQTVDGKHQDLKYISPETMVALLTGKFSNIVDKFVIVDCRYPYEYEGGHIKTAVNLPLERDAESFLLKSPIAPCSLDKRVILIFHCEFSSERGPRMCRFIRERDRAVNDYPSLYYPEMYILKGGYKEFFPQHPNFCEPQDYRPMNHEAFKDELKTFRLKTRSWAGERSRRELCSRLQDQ
Chain of Receptor-type tyrosine-protein phosphatase beta (Homo sapiens) (P23467 whole entry, looked up): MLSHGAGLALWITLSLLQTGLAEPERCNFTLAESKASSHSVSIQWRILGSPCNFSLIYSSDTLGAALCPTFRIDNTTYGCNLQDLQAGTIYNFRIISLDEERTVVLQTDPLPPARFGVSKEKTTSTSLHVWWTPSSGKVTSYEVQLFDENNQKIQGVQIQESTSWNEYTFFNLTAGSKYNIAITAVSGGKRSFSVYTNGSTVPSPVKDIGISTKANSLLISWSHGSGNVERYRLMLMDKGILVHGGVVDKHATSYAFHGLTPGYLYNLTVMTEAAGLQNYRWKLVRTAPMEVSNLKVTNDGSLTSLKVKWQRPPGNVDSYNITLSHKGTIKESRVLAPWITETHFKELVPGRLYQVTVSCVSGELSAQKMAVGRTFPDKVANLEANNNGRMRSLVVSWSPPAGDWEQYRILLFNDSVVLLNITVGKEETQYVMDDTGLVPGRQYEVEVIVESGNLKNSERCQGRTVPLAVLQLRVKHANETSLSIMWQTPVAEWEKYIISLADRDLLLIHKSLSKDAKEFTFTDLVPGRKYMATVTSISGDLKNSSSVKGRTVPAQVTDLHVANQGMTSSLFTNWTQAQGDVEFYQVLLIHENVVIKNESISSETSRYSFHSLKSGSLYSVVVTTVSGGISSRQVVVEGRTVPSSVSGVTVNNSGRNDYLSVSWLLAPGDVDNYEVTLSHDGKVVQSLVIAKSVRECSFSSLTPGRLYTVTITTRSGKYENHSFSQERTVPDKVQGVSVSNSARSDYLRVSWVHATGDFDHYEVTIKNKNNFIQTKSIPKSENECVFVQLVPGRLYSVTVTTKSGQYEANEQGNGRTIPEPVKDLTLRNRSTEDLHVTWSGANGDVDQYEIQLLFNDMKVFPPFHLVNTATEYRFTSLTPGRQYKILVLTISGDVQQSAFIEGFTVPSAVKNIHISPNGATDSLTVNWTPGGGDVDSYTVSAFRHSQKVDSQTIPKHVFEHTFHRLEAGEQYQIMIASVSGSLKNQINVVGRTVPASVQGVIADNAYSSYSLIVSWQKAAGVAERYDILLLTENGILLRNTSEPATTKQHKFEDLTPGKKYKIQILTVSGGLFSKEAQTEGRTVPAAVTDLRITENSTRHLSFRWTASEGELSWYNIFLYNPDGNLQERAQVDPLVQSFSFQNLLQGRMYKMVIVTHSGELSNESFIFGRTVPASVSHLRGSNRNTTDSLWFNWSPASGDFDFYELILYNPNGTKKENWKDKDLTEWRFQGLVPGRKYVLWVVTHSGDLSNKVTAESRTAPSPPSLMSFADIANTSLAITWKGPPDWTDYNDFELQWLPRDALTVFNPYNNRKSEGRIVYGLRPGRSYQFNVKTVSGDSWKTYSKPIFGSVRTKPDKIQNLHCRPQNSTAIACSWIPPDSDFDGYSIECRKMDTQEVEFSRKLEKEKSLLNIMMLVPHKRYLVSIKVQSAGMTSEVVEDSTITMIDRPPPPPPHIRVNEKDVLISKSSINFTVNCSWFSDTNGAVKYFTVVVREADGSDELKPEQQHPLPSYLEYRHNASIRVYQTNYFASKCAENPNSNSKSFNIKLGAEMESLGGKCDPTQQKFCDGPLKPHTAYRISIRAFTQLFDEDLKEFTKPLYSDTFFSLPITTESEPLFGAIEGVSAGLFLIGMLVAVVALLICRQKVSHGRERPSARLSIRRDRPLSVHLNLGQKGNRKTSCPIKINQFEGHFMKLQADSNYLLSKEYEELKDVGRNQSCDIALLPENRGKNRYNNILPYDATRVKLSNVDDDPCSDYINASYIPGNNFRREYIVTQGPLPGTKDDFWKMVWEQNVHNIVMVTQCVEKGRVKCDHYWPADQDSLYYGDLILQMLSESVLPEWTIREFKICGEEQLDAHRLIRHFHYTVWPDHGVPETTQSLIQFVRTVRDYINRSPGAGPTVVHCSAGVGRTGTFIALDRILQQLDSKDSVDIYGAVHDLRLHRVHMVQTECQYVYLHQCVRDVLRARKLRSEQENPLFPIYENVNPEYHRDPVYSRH

Substance | inhibition (Rattus norvegicus) | inhibition [1] | inhibition [2] | inhibition [3] | inhibition [4] | inhibition [5]
4-iodophenylstibonic acid | > 40% | > 90% | – | – | – | –
(E)-3-(3-stibonophenyl)acrylic acid | > 40% | > 90% | Active | Active | Active | Active
2-nitro-4-stibonobenzoic acid | > 40% | > 90% | – | – | – | –
4-stibonophthalic acid | < 40% | 51% | – | – | – | –
3-(3-ethoxy-2-(ethoxycarbonyl)-3-oxopropyl)phenylstibonic acid | < 40% | inactive | – | – | – | –
4-benzamidophenylstibonic acid | > 40% | > 90% | – | – | – | –
4-(2-ethoxy-2-oxoethyl)phenylstibonic acid | > 40% | > 90% | – | – | – | –
2-(3-stibonophenoxy)acetic acid | > 40% | > 90% | – | – | – | –
2-nitrophenylstibonic acid | > 40% | > 90% | – | – | – | –
4-((4-hydroxyphenyl)diazenyl)phenylstibonic acid | > 40% | > 90% | – | – | – | –
2-(4-stibonobenzyl)malonic acid | < 40% | 67% | – | – | – | –
2-(3-stibonobenzyl)malonic acid | > 40% | > 90% | – | – | – | –
3-stibonobenzoic acid | < 40% | 78% | – | – | – | –
3-nitrophenylstibonic acid | < 40% | 50% | – | – | – | –
PHENYLSTIBONIC ACID | < 40% | inactive | – | – | – | –
4-stibonobenzoic acid | < 40% | 72% | – | – | – | –
3-(methoxycarbonyl)phenylstibonic acid | < 40% | inactive | – | – | – | –
3-(3-stibonophenyl)propanoic acid | > 40% | > 90% | Active | Active | Active | Active
4-hydroxyphenylstibonic acid | < 40% | inactive | – | – | – | –
